ChEMBL document CHEMBL4715736, “Identification of anticancer agents based on the thieno[2,3-b]pyridine and 1H-pyrazole molecular scaffolds” (2016)

Tests used:
Format in all cases: functional
RXF 393 = test: Growth inhibition of human RXF 393 cells incubated for 48 hrs by sulforhodamine B assay; conditions: for CC50: read-out: LC50 (the source's name)
Method in brief: (§1)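 NCI DTP 60-line human tumour panel. Dose-response curves were run only for ligands active in the initial 10 µM screen. GI50 (concentration giving 50% of maximal inhibition of proliferation) and TGI (concentration giving total growth inhibition) were derived from these curves.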

A498 = test: Growth inhibition of human A498 cells assessed as cell growth at 100 uM incubated for 48 hrs by sulforhodamine B assay relative to control; conditions: read-out: Activity
Method in brief: (§2)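 NCI Developmental Therapeutics Program NCI60 panel. Compounds that were active in the 10 µM one-dose screen went on to dose–response testing. Growth at each concentration is expressed relative to untreated control (100%). GI50 (concentration giving 50% of maximal inhibition of proliferation) and TGI (concentration giving total growth inhibition) were derived from the curves.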

DU-145 = test: Growth inhibition of human DU-145 cells assessed as cell growth at 100 uM incubated for 48 hrs by sulforhodamine B assay relative to control; conditions: read-out: Activity; method in brief: as §2
NCI-H460 = test: Growth inhibition of human NCI-H460 cells incubated for 48 hrs by sulforhodamine B assay
Method in brief: (§3)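 NCI60 panel at the NCI Developmental Therapeutics Program. Only compounds active in the 10 µM screen went to dose-response testing. GI50, the concentration giving 50% of maximal inhibition of proliferation, and TGI, the concentration giving total growth inhibition, were derived from the dose-response curves.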

NCI-H226 [1] = test: Growth inhibition of human NCI-H226 cells assessed as cell growth at 0.01 uM incubated for 48 hrs by sulforhodamine B assay relative to control; conditions: read-out: Activity
SK-MEL-5 = test: Growth inhibition of human SK-MEL-5 cells assessed as cell growth at 0.1 uM incubated for 48 hrs by sulforhodamine B assay relative to control; conditions: read-out: Activity
COLO 205 = test: Growth inhibition of human COLO 205 cells incubated for 48 hrs by sulforhodamine B assay; method in brief: as §2
KM12 [2] = test: Growth inhibition of human KM12 cells incubated for 48 hrs by sulforhodamine B assay; method in brief: as §3
HOP-62 = test: Growth inhibition of human HOP-62 cells assessed as cell growth at 0.1 uM incubated for 48 hrs by sulforhodamine B assay relative to control; conditions: read-out: Activity
ACHN = test: Growth inhibition of human ACHN cells assessed as cell growth at 1 uM incubated for 48 hrs by sulforhodamine B assay relative to control; conditions: read-out: Activity
SNB-19 = test: Growth inhibition of human SNB-19 cells assessed as cell growth at 0.1 uM incubated for 48 hrs by sulforhodamine B assay relative to control; conditions: read-out: Activity
UO-31 = test: Growth inhibition of human UO-31 cells assessed as cell growth at 1 uM incubated for 48 hrs by sulforhodamine B assay relative to control; conditions: read-out: Activity
NCI-H226 [3] = test: Growth inhibition of human NCI-H226 cells assessed as cell growth at 0.1 uM incubated for 48 hrs by sulforhodamine B assay relative to control; conditions: read-out: Activity
SNB-75 [4] = test: Growth inhibition of human SNB-75 cells incubated for 48 hrs by sulforhodamine B assay; method in brief: as §1
HT-29 [5] = test: Growth inhibition of human HT-29 cells incubated for 48 hrs by sulforhodamine B assay; method in brief: as §3
CCRF-CEM [6] = test: Growth inhibition of human CCRF-CEM cells assessed as cell growth at 100 uM incubated for 48 hrs by sulforhodamine B assay relative to control; conditions: read-out: Activity; method in brief: as §2
KM12 [7] = test: Growth inhibition of human KM12 cells assessed as cell growth at 100 uM incubated for 48 hrs by sulforhodamine B assay relative to control; conditions: read-out: Activity
CCRF-CEM [8] = test: Growth inhibition of human CCRF-CEM cells assessed as cell growth at 1 uM incubated for 48 hrs by sulforhodamine B assay relative to control; conditions: read-out: Activity; method in brief: as §2
SNB-75 [9] = test: Growth inhibition of human SNB-75 cells assessed as cell growth at 1 uM incubated for 48 hrs by sulforhodamine B assay relative to control; conditions: read-out: Activity
OVCAR-8 = test: Growth inhibition of human OVCAR-8 cells assessed as cell growth at 100 uM incubated for 48 hrs by sulforhodamine B assay relative to control; conditions: read-out: Activity
HOP-92 = test: Growth inhibition of human HOP-92 cells incubated for 48 hrs by sulforhodamine B assay; method in brief: as §3
SNB-75 [10] = test: Growth inhibition of human SNB-75 cells assessed as cell growth at 100 uM incubated for 48 hrs by sulforhodamine B assay relative to control; conditions: read-out: Activity
OVCAR-5 = test: Growth inhibition of human OVCAR-5 cells assessed as cell growth at 100 uM incubated for 48 hrs by sulforhodamine B assay relative to control; conditions: read-out: Activity
SR = test: Growth inhibition of human SR cells assessed as cell growth at 0.1 uM incubated for 48 hrs by sulforhodamine B assay relative to control; conditions: read-out: Activity
K562 = test: Growth inhibition of human K562 cells assessed as cell growth at 100 uM incubated for 48 hrs by sulforhodamine B assay relative to control; conditions: read-out: Activity
HT-29 [11] = test: Growth inhibition of human HT-29 cells assessed as cell growth at 0.01 uM incubated for 48 hrs by sulforhodamine B assay relative to control; conditions: read-out: Activity
UACC-62 [12] = test: Growth inhibition of human UACC-62 cells incubated for 48 hrs by sulforhodamine B assay; method in brief: as §1
PC-3 = test: Growth inhibition of human PC-3 cells assessed as cell growth at 0.01 uM incubated for 48 hrs by sulforhodamine B assay relative to control; conditions: read-out: Activity
HCT-15 = test: Growth inhibition of human HCT-15 cells assessed as cell growth at 1 uM incubated for 48 hrs by sulforhodamine B assay relative to control; conditions: read-out: Activity
SK-MEL-2 = test: Growth inhibition of human SK-MEL-2 cells assessed as cell growth at 1 uM incubated for 48 hrs by sulforhodamine B assay relative to control; conditions: read-out: Activity
Hs-578T = test: Growth inhibition of human Hs-578T cells assessed as cell growth at 100 uM incubated for 48 hrs by sulforhodamine B assay relative to control; conditions: read-out: Activity
NCI-H522 = test: Growth inhibition of human NCI-H522 cells incubated for 48 hrs by sulforhodamine B assay; method in brief: as §3
SNB-75 [13] = test: Growth inhibition of human SNB-75 cells assessed as cell growth at 0.01 uM incubated for 48 hrs by sulforhodamine B assay relative to control; conditions: read-out: Activity
UACC-62 [14] = test: Growth inhibition of human UACC-62 cells assessed as cell growth at 100 uM incubated for 48 hrs by sulforhodamine B assay relative to control; conditions: read-out: Activity
MDA-MB-231 = test: Growth inhibition of human MDA-MB-231 cells incubated for 48 hrs by sulforhodamine B assay; conditions: for CC50: read-out: LC50 (the source's name); method in brief: as §3

COc1cccc(NC(=O)c2sc3nc4c(cc3c2N)CN(Cc2ccccc2)CC4)c1
GI50 (RXF 393): 2.71 µM
TGI (RXF 393): 12.9 µM
CC50 (RXF 393): > 100 µM
growth at 100 µM (A498): -47%
growth at 100 µM (DU-145): -61%
GI50 (NCI-H460): 4.18 µM
LC50 (NCI-H460): > 100 µM
TGI (NCI-H460): 30.9 µM
growth at 0.01 µM (NCI-H226 [1]): 93%
growth at 0.1 µM (SK-MEL-5): 90%
GI50 (COLO 205): 7.55 µM
LC50 (concentration killing 50% of cells) (COLO 205): > 100 µM
TGI (COLO 205): 54.5 µM
GI50 (KM12 [2]): 11.8 µM
LC50 (KM12 [2]): > 100 µM
TGI (KM12 [2]): 40.3 µM
growth at 0.1 µM (HOP-62): 86%
growth at 1 µM (ACHN): 92%
growth at 0.1 µM (SNB-19): 94%
growth at 1 µM (UO-31): 77%
growth at 0.1 µM (NCI-H226 [3]): 87%
GI50 (SNB-75 [4]): 1.73 µM
LC50 (SNB-75 [4]): 33.7 µM
TGI (SNB-75 [4]): 4.71 µM
GI50 (HT-29 [5]): 3.75 µM
LC50 (HT-29 [5]): 56.2 µM
TGI (HT-29 [5]): 15.2 µM
growth at 100 µM (CCRF-CEM [6]): 21%
growth at 100 µM (KM12 [7]): -37%
growth at 1 µM (CCRF-CEM [8]): 82%
growth at 1 µM (SNB-75 [9]): 77%
growth at 100 µM (OVCAR-8): -2%
GI50 (HOP-92): 2.21 µM
LC50 (concentration killing 50% of the starting cells) (HOP-92): > 100 µM
TGI (HOP-92): 24.1 µM
growth at 100 µM (SNB-75 [10]): -61%
growth at 100 µM (OVCAR-5): 34%
growth at 0.1 µM (SR): 99%
growth at 100 µM (K562): 8%
growth at 0.01 µM (HT-29 [11]): 104%
GI50 (UACC-62 [12]): 1.92 µM
LC50 (UACC-62 [12]): > 100 µM
TGI (UACC-62 [12]): 29.8 µM
growth at 0.01 µM (PC-3): 94%
growth at 1 µM (HCT-15): 49%
growth at 1 µM (SK-MEL-2): 77%
growth at 100 µM (Hs-578T): -9%
GI50 (NCI-H522): 15.1 µM
LC50 (NCI-H522): > 100 µM
TGI (NCI-H522): > 100 µM
growth at 0.01 µM (SNB-75 [13]): 88%
growth at 100 µM (UACC-62 [14]): -34%
GI50 (MDA-MB-231): 11.4 µM
TGI (MDA-MB-231): 75.3 µM
CC50 (MDA-MB-231): > 100 µM

Nc1c(C(=O)Nc2ccccc2)sc2nc3c(cc12)CN(Cc1ccccc1)CC3
GI50 (RXF 393): 3.15 µM
TGI (RXF 393): 54.2 µM
CC50 (RXF 393): > 100 µM
growth at 100 µM (A498): 42%
growth at 100 µM (DU-145): 16%
GI50 (NCI-H460): 7.51 µM
LC50 (NCI-H460): > 100 µM
TGI (NCI-H460): > 100 µM
growth at 0.01 µM (NCI-H226 [1]): 98%
growth at 0.1 µM (SK-MEL-5): 100%
GI50 (COLO 205): 24 µM
LC50 (concentration killing 50% of cells) (COLO 205): > 100 µM
TGI (COLO 205): > 100 µM
GI50 (KM12 [2]): 19.1 µM
LC50 (KM12 [2]): > 100 µM
TGI (KM12 [2]): > 100 µM
growth at 0.1 µM (HOP-62): 84%
growth at 1 µM (ACHN): 87%
growth at 0.1 µM (SNB-19): 94%
growth at 1 µM (UO-31): 83%
growth at 0.1 µM (NCI-H226 [3]): 96%
GI50 (SNB-75 [4]): 1.32 µM
TGI (SNB-75 [4]): 3.5 µM
GI50 (HT-29 [5]): 24.7 µM
LC50 (HT-29 [5]): > 100 µM
TGI (HT-29 [5]): > 100 µM
growth at 100 µM (CCRF-CEM [6]): 36%
growth at 100 µM (KM12 [7]): 25%
growth at 1 µM (CCRF-CEM [8]): 92%
growth at 1 µM (SNB-75 [9]): 64%
growth at 100 µM (OVCAR-8): 18%
GI50 (HOP-92): 2.48 µM
LC50 (concentration killing 50% of the starting cells) (HOP-92): > 100 µM
TGI (HOP-92): 20.4 µM
growth at 100 µM (SNB-75 [10]): -49%
growth at 100 µM (OVCAR-5): 66%
growth at 0.1 µM (SR): 91%
growth at 100 µM (K562): 12%
growth at 0.01 µM (HT-29 [11]): 104%
GI50 (UACC-62 [12]): 13.9 µM
LC50 (UACC-62 [12]): > 100 µM
TGI (UACC-62 [12]): > 100 µM
growth at 0.01 µM (PC-3): 95%
growth at 1 µM (HCT-15): 94%
growth at 1 µM (SK-MEL-2): 101%
growth at 100 µM (Hs-578T): -6%
GI50 (NCI-H522): 32.5 µM
LC50 (NCI-H522): > 100 µM
TGI (NCI-H522): > 100 µM
growth at 0.01 µM (SNB-75 [13]): 91%
growth at 100 µM (UACC-62 [14]): 6%
GI50 (MDA-MB-231): 5.81 µM
TGI (MDA-MB-231): > 100 µM
CC50 (MDA-MB-231): > 100 µM
